{"source": "ChEMBL document CHEMBL2375329", "about": "“A diazen-1-ium-1,2-diolate analog of 7-azabenzobicyclo[2.2.1]heptane: synthesis, nitric oxide and nitroxyl release, in vitro hemodynamic, and anti-hypertensive studies” (Bioorg Med Chem Lett, 2013)", "key": {"[1]": {"test": "Induction of HNO release in phosphate buffer saline after 48 hrs by phosphine-trapping based LC-MS assay relative to control", "type": "physicochemical", "in_short": "(§1)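 Test compound (20 µM final) was incubated in PBS pH 7.4 containing 7.5% DMSO with a phosphine HNO trap (1 mM final) and 4-hydroxybenzophenone internal standard (5.05 µM), in a sealed vial at 37 °C for 2 h or 48 h. The reaction was quenched with H2O2, dried, and redissolved in methanol. HNO-derived amide was quantified by ESI-negative LC-MS against a standard curve. % is of a theoretical 1 mol HNO/mol, mean of triplicates.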"}, "[2]": {"test": "Induction of HNO release in phosphate buffer saline after 2 hrs by phosphine-trapping based LC-MS assay relative to control", "type": "physicochemical", "in_short": "as §1"}, "[3]": {"test": "Induction of nitric oxide release in phosphate buffer solution after 4 hrs by Griess method relative to control", "type": "physicochemical", "in_short": "(§2)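 Test compound at 5.0 × 10^-2 mM in PBS pH 7.4 at 37 °C for 2 or 4 h. Nitrite formed from NO was quantified by the Griess reaction and expressed as % of a theoretical maximum of 2 mol NO/mol compound; mean of n = 3.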"}, "[4]": {"test": "Induction of nitric oxide release in phosphate buffer solution after 2 hrs by Griess method relative to control", "type": "physicochemical", "in_short": "as §2"}, "[5]": {"test": "Induction of nitric oxide release in phosphate buffer solution after 1.5 hrs by Griess method relative to control", "type": "physicochemical", "in_short": "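Test compound at 5.0×10^-2 mM was incubated in phosphate buffer pH 7.4 at 37 °C for 1.5 h. NO was estimated indirectly as nitrite by the Griess reaction. % nitrite is based on a theoretical maximum of 2 mol NO/mol compound, mean of n = 3.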"}, "[6]": {"test": "Induction of HNO release in phosphate buffer saline after 2 to 4 hrs by phosphine-trapping based LC-MS assay relative to control", "type": "physicochemical", "in_short": "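HNO trapping assay. Test compound at 20 µM with phosphine trap at 1 mM and 4-hydroxybenzophenone internal standard at 5.05 µM, in PBS pH 7.4 containing 7.5% DMSO, sealed, 37 °C. Quenched with H2O2, then dried and redissolved in methanol. HNO-derived amide quantified by ESI-negative LC-MS against a standard curve (0.2-10 µg/mL). Result is % of 1 mol HNO/mol compound; mean of triplicates.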"}, "[7]": {"test": "Half life of the compound in phosphate buffered saline at 300 uM after 24 hrs at pH 7.4 by diazeniumdiolate chromophore-based UV-Vis spectrophotometric analysis", "type": "physicochemical", "in_short": "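Compound at 300 µM final (added from 6 mM DMSO stock; 5% DMSO final) in pH 7.4 phosphate buffer, stirred at 37 °C for 0-24 h. Spectra scanned at 200-400 nm over time. Decay of the diazeniumdiolate absorbance at 259 nm was fitted as first order by linear regression of ln(At − A∞) versus time, and t1/2 = ln2/k.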"}, "Mus musculus [8]": {"system": "Mus musculus", "test": "Effect on cardiac hemodynamic parameter in C57 black mouse assessed as heart rate at 13.7 to 60.345 umol/kg, po after 3 hrs (reference value: 439 +/- 73 bpm)", "type": "functional"}, "Mus musculus [9]": {"system": "Mus musculus", "test": "Antihypertensive activity in C57 black mouse assessed as mean blood pressure at 13.7 to 60.345 umol/kg, po after 6 hrs (reference value: 105.7 +/- 9.3 mmHg)", "type": "functional"}, "Mus musculus [10]": {"system": "Mus musculus", "test": "Antihypertensive activity in C57 black mouse assessed as diastolic blood pressure at 13.7 to 60.345 umol/kg, po after 6 hrs (reference value: 85.3 +/- 11.5 mmHg)", "type": "functional, Artery"}, "Mus musculus [11]": {"system": "Mus musculus", "test": "Antihypertensive activity in C57 black mouse assessed as systolic blood pressure at 13.7 to 60.345 umol/kg, po after 6 hrs (reference value: 126.2 +/- 7.2 mmHg)", "type": "functional, Artery"}, "Mus musculus [12]": {"system": "Mus musculus", "test": "Effect on cardiac hemodynamic parameter in C57 black mouse assessed as heart rate at 13.7 to 60.345 umol/kg, po after 3 hrs (reference value: 448 +/- 72 bpm)", "type": "functional"}, "Mus musculus [13]": {"system": "Mus musculus", "test": "Antihypertensive activity in C57 black mouse assessed as mean blood pressure at 13.7 to 60.345 umol/kg, po after 3 hrs (reference value: 97.5 +/- 8.7 mmHg)", "type": "functional"}, "Mus musculus [14]": {"system": "Mus musculus", "test": "Antihypertensive activity in C57 black mouse assessed as diastolic blood pressure at 13.7 to 60.345 umol/kg, po after 3 hrs (reference value: 77.2 +/- 11.3 mmHg)", "type": "functional, Artery"}, "Mus musculus [15]": {"system": "Mus musculus", "test": "Antihypertensive activity in C57 black mouse assessed as systolic blood pressure at 13.7 to 60.345 umol/kg, po after 3 hrs (reference value: 118.3 +/- 6.1 mmHg)", "type": "functional, Artery"}, "Mus musculus [16]": {"system": "Mus musculus", "test": "Effect on cardiac hemodynamic parameter in C57 black mouse assessed as heart rate at 13.7 to 60.345 umol/kg, po after 1 hr (reference value: 449 +/- 40 bpm)", "type": "functional"}, "Mus musculus [17]": {"system": "Mus musculus", "test": "Antihypertensive activity in C57 black mouse assessed as mean blood pressure at 13.7 to 60.345 umol/kg, po after 1 hr (reference value: 106 +/- 11 mmHg)", "type": "functional"}, "Mus musculus [18]": {"system": "Mus musculus", "test": "Antihypertensive activity in C57 black mouse assessed as diastolic blood pressure at 13.7 to 60.345 umol/kg, po after 1 hr (reference value: 85.5 +/- 12.6 mmHg)", "type": "functional, Artery"}, "Mus musculus [19]": {"system": "Mus musculus", "test": "Antihypertensive activity in C57 black mouse assessed as systolic blood pressure at 13.7 to 60.345 umol/kg, po after 1 hr (reference value: 126.5 +/- 9.4 mmHg)", "type": "functional, Artery"}, "Heart [20]": {"system": "Heart", "test": "Ionotropic activity in C57BL/6 mouse heart assessed as coronary flow rate at 100 uM after 20 mins by hemodynamic analysis (reference value: 2.62 +/- 0.1 ml/min)", "type": "functional", "in_short": "(§3)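 Isolated C57BL/6 mouse hearts perfused retrogradely (Langendorff) at constant pressure (90 cm H2O) with 95% O2/5% CO2-aerated Krebs-Henseleit buffer at 37 °C. After 20 min stabilization, hearts were perfused with compound at 10 or 100 µM for 20 min. Measured: heart rate, rates of contraction and relaxation, LVDP and coronary flow. Comparison to baseline; mean ± SEM, n = 4.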"}, "Heart [21]": {"system": "Heart", "test": "Ionotropic activity in C57BL/6 mouse heart assessed as increase in coronary flow rate at 10 uM after 20 mins by hemodynamic analysis relative to control", "type": "functional", "in_short": "as §3"}, "Heart [22]": {"system": "Heart", "test": "Ionotropic activity in C57BL/6 mouse heart assessed as heart rate at 100 uM after 20 mins by hemodynamic analysis (reference value: 342 +/- 11 bpm)", "type": "functional", "in_short": "as §3"}, "Heart [23]": {"system": "Heart", "test": "Ionotropic activity in C57BL/6 mouse heart assessed as decrease in heart rate at 10 uM after 20 mins by hemodynamic analysis relative to control", "type": "functional", "design": "scale not given: the % may be the effect or the level left", "in_short": "as §3"}, "Heart [24]": {"system": "Heart", "test": "Ionotropic activity in C57BL/6 mouse heart assessed as rate of relaxation at 100 uM after 20 mins by hemodynamic analysis (reference value: -3318 +/- 161 cmH2O/ms)", "type": "functional", "in_short": "as §3"}, "Heart [25]": {"system": "Heart", "test": "Ionotropic activity in C57BL/6 mouse heart assessed as increase in rate of relaxation at 10 uM after 20 mins by hemodynamic analysis relative to control", "type": "functional", "design": "scale not given: the % may be the effect or the level left", "in_short": "as §3"}, "Heart [26]": {"system": "Heart", "test": "Ionotropic activity in C57BL/6 mouse heart assessed as rate of contraction at 100 uM after 20 mins by hemodynamic analysis (reference value: 4178 +/- 141 cmH2O/ms)", "type": "functional", "in_short": "as §3"}, "Heart [27]": {"system": "Heart", "test": "Ionotropic activity in C57BL/6 mouse heart assessed as increase in rate of contraction at 10 uM after 20 mins by hemodynamic analysis relative to control", "type": "functional", "in_short": "as §3"}, "Heart [28]": {"system": "Heart", "test": "Positive ionotropic activity in C57BL/6 mouse heart assessed as left ventricular developing pressure at 100 uM after 20 mins by hemodynamic analysis (reference value: 169 +/- 2 cmH2O)", "type": "functional", "in_short": "as §3"}, "Heart [29]": {"system": "Heart", "test": "Positive ionotropic activity in C57BL/6 mouse heart assessed as increase in left ventricular developing pressure at 10 uM after 20 mins by hemodynamic analysis relative to control", "type": "functional", "in_short": "as §3"}, "[30]": {"test": "Ratio of IPA/No half life to compound half life in phosphate buffered saline at pH 7.4", "type": "physicochemical", "conditions": "buffer"}, "[31]": {"test": "Induction of nitric oxide release in phosphate buffer solution after 2 to 4 hrs by Griess method relative to control", "type": "physicochemical", "in_short": "as §2"}}}
{"smiles": "[Na+].[Na+].[O-][N+]([O-])=NO", "note": "[ANGELI'S SALT]", "values": [{"measurement": "Activity", "setting": "[1]", "value": 85.7, "unit": "%"}, {"measurement": "Activity", "setting": "[2]", "value": 85.9, "unit": "%"}, {"measurement": "Activity", "setting": "[3]", "value": 20.8, "unit": "%"}, {"measurement": "Activity", "setting": "[4]", "value": 21.3, "unit": "%"}]}
{"smiles": "CC(C)N[N+]([O-])=N[O-].[Na+]", "values": [{"measurement": "Activity", "setting": "[1]", "value": 5.1, "unit": "%"}, {"measurement": "Activity", "setting": "[2]", "value": 5.4, "unit": "%"}, {"measurement": "Activity", "setting": "[5]", "value": 62, "unit": "%"}]}
{"smiles": "CN(c1ccc(C#N)cc1)N(O)N=O", "values": [{"measurement": "Activity", "setting": "[6]", "value": 100, "unit": "%"}, {"measurement": "half-life at 300 µM", "setting": "[7]", "value": 11, "unit": "min"}]}
{"smiles": "[Na+].[O-]/N=[N+](/[O-])N1C2CCC1c1ccccc12", "values": [{"measurement": "Activity", "setting": "Mus musculus [8]", "value": 466, "unit": "bpm"}, {"measurement": "Activity", "setting": "Mus musculus [9]", "value": 101.1, "unit": "mmHg"}, {"measurement": "Activity", "setting": "Mus musculus [10]", "value": 87.2, "unit": "mmHg"}, {"measurement": "Activity", "setting": "Mus musculus [11]", "value": 128.9, "unit": "mmHg"}, {"measurement": "Activity", "setting": "Mus musculus [12]", "value": 554, "unit": "bpm"}, {"measurement": "Activity", "setting": "Mus musculus [13]", "value": 85.8, "unit": "mmHg"}, {"measurement": "Activity", "setting": "Mus musculus [14]", "value": 75.4, "unit": "mmHg"}, {"measurement": "Activity", "setting": "Mus musculus [15]", "value": 106.5, "unit": "mmHg"}, {"measurement": "Activity", "setting": "Mus musculus [16]", "value": 605, "unit": "bpm"}, {"measurement": "Activity", "setting": "Mus musculus [17]", "value": 82.3, "unit": "mmHg"}, {"measurement": "Activity", "setting": "Mus musculus [18]", "value": 70.6, "unit": "mmHg"}, {"measurement": "Activity", "setting": "Mus musculus [19]", "value": 105.5, "unit": "mmHg"}, {"measurement": "Activity", "setting": "Heart [20]", "value": 3.92, "unit": "mL/min"}, {"measurement": "Activity", "setting": "Heart [21]", "value": 53, "unit": "%"}, {"measurement": "Activity", "setting": "Heart [22]", "value": 307, "unit": "bpm"}, {"measurement": "Activity", "setting": "Heart [23]", "value": 22, "unit": "%"}, {"measurement": "Activity", "setting": "Heart [24]", "value": -3945, "unit": "cmH2O/ms"}, {"measurement": "Activity", "setting": "Heart [25]", "value": 9, "unit": "%"}, {"measurement": "Activity", "setting": "Heart [26]", "value": 5547, "unit": "cmH2O/ms"}, {"measurement": "Activity", "setting": "Heart [27]", "value": 30, "unit": "%"}, {"measurement": "Activity", "setting": "Heart [28]", "value": 213, "unit": "cmH2O"}, {"measurement": "Activity", "setting": "Heart [29]", "value": 24, "unit": "%"}, {"measurement": "Activity", "setting": "[1]", "value": 20.2, "unit": "%"}, {"measurement": "Activity", "setting": "[2]", "value": 22.3, "unit": "%"}, {"measurement": "Activity", "setting": "[3]", "value": 21.5, "unit": "%"}, {"measurement": "Activity", "setting": "[4]", "value": 19, "unit": "%"}, {"measurement": "Ratio", "setting": "[30]", "value": 7.7}, {"measurement": "half-life at 300 µM", "setting": "[7]", "value": 17.8, "unit": "min"}]}
{"smiles": "CN(N=O)c1ccc(C#N)cc1", "values": [{"measurement": "Activity", "setting": "[31]", "value": 100, "unit": "%"}]}
